# Measurements: ChEMBL document CHEMBL3102784, “Salicylanilide diethyl phosphates: synthesis, antimicrobial activity and cytotoxicity” (Bioorg Med Chem, 2014)
# Activity calls are given as the source filed them. The rule behind the calls is not given here.
# Experiments:
# Nakaseomyces glabratus = test: Antifungal activity against Candida glabrata 20/I at 500 micromol/L after 24 to 48 hrs by broth microdilution method; type: functional, organism-based
# Procedure, shortened: (§1)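 Broth microdilution in RPMI 1640 with glutamine, fluconazole as reference. For yeasts, MIC is ≥80% growth reduction (IC80) versus control. For filamentous fungi, the value is expressed as IC50. Readings at 24 and 48 h.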
# [1] = system: Trichophyton mentagrophytes; test: Antifungal activity against Trichophyton mentagrophytes 445 after 72 hrs by broth microdilution method; type: functional; conditions: Trichophyton mentagrophytes, 445, 72 h
# Procedure, shortened: (§2)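 Filamentous dermatophyte tested by broth microdilution in RPMI 1640 with glutamine, fluconazole as reference. Value expressed as IC50 relative to growth control. Read at 72 and 120 h.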
# [2] = system: Staphylococcus epidermidis; test: Antibacterial activity against Staphylococcus epidermidis H 6966/08 after 24 hrs by broth microdilution method; type: functional; conditions: H 6966/08, 24 h
# Procedure, shortened: (§3)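 Broth microdilution in Mueller–Hinton broth, compounds dissolved in DMSO, tested over a dilution series from 500 downward. MIC taken as ≥95% growth reduction (IC95) versus drug-free control. Benzylpenicillin comparator. Readings at 24 and 48 h.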
# Mycobacterium kansasii [3] = test: Antimycobacterial activity against Mycobacterium kansasii 6509/96 after 7 days; type: functional; conditions: 6509/96, 168 h
# Procedure, shortened: (§4)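 Micromethod MIC in Šula's semisynthetic medium at 37 °C. Compounds added in DMSO at 1000 down to 0.032 µmol/L. Isoniazid standard in sterile water at 0.5–250 µmol/L. Inocula: H37Rv 10^3, M. avium 10^5, M. kansasii 10^4. Read at 14 and 21 d, plus 7 d for M. kansasii.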
# Enterococcus sp. = test: Antibacterial activity against Enterococcus sp. J 14365/08 at 500 micromol/L after 24 to 48 hrs by broth microdilution method; type: functional, organism-based; procedure, shortened: as §3
# Aspergillus fumigatus [4] = test: Antifungal activity against Aspergillus fumigatus 231 after 24 hrs by broth microdilution method; type: functional; conditions: Aspergillus fumigatus, 231, 24 h; procedure, shortened: as §1
# Lichtheimia corymbifera [5] = test: Antifungal activity against Absidia corymbifera 272 after 24 hrs by broth microdilution method; type: functional; conditions: Lichtheimia corymbifera, 272, 24 h; procedure, shortened: as §1
# Escherichia coli = test: Antibacterial activity against Escherichia coli CCM 4517 at 500 micromol/L after 24 to 48 hrs by broth microdilution method; type: functional, organism-based; procedure, shortened: as §3
# Aspergillus fumigatus [6] = test: Antifungal activity against Aspergillus fumigatus 231 after 48 hrs by broth microdilution method; type: functional; conditions: Aspergillus fumigatus, 231, 48 h; procedure, shortened: as §1
# Mycobacterium avium [7] = test: Antimycobacterial activity against isoniazid, rifampicin, ethambutol and ofloxacin-resistant Mycobacterium avium My 330/88 after 21 days; type: functional; conditions: My 330/88, 504 h; procedure, shortened: as §4
# Pichia kudriavzevii [8] = test: Antifungal activity against Candida krusei E28 after 24 hrs by broth microdilution method; type: functional; conditions: E28, 24 h; procedure, shortened: as §1
# Mycobacterium avium [9] = test: Antimycobacterial activity against isoniazid, rifampicin, ethambutol and ofloxacin-resistant Mycobacterium avium My 330/88 after 14 days; type: functional; conditions: My 330/88, 336 h; procedure, shortened: as §4
# Mycobacterium kansasii [10] = test: Antimycobacterial activity against Mycobacterium kansasii My 235/80 after 21 days; type: functional; conditions: My 235/80, 504 h; procedure, shortened: as §4
# Candida albicans [11] = test: Antifungal activity against Candida albicans ATCC 44859 after 48 hrs by broth microdilution method; type: functional; conditions: ATCC 44859, 48 h; procedure, shortened: as §1
# Mycobacterium kansasii [12] = test: Antimycobacterial activity against Mycobacterium kansasii 6509/96 after 14 days; type: functional; conditions: 6509/96, 336 h; procedure, shortened: as §4
# Candida albicans [13] = test: Antifungal activity against Candida albicans ATCC 44859 after 24 hrs by broth microdilution method; type: functional; conditions: ATCC 44859, 24 h; procedure, shortened: as §1
# Staphylococcus aureus [14] = test: Antibacterial activity against methicillin-resistant Staphylococcus aureus H 5996/08 after 24 hrs by broth microdilution method; type: functional; conditions: H 5996/08, 24 h; procedure, shortened: as §3
# Staphylococcus aureus [15] = test: Antibacterial activity against methicillin-resistant Staphylococcus aureus H 5996/08 after 48 hrs by broth microdilution method; type: functional; conditions: H 5996/08, 48 h; procedure, shortened: as §3
# Mycobacterium kansasii [16] = test: Antimycobacterial activity against Mycobacterium kansasii 6509/96 after 21 days; type: functional; conditions: 6509/96, 504 h; procedure, shortened: as §4
# Klebsiella pneumoniae [17] = test: Antibacterial activity against Klebsiella pneumoniae D 11750/08 at 500 micromol/L after 24 to 48 hrs by broth microdilution method; type: functional, organism-based; procedure, shortened: as §3
# [18] = system: Trichophyton mentagrophytes; test: Antifungal activity against Trichophyton mentagrophytes 445 after 120 hrs by broth microdilution method; type: functional; conditions: Trichophyton mentagrophytes, 445, 120 h; procedure, shortened: as §2
# Trichosporon asahii [19] = test: Antifungal activity against Trichosporon asahii 1188 after 48 hrs by broth microdilution method; type: functional; conditions: Trichosporon asahii, 1188, 48 h; procedure, shortened: as §1
# [20] = system: Staphylococcus epidermidis; test: Antibacterial activity against Staphylococcus epidermidis H 6966/08 after 48 hrs by broth microdilution method; type: functional; conditions: H 6966/08, 48 h; procedure, shortened: as §3
# Pseudomonas aeruginosa = test: Antibacterial activity against Pseudomonas aeruginosa CCM 1961 at 500 micromol/L after 24 to 48 hrs by broth microdilution method; type: functional, organism-based; procedure, shortened: as §3
# Pichia kudriavzevii [21] = test: Antifungal activity against Candida krusei E28 after 48 hrs by broth microdilution method; type: functional; conditions: E28, 48 h; procedure, shortened: as §1
# HepG2 = test: Cytotoxicity against human HepG2 cells after 24 hrs by CellTiter assay; type: cell-based; conditions: HepG2, 24 h
# Procedure, shortened: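 HepG2 cells (passage 27–33) in MEM with 10% FBS, L-glutamine and NEAA, seeded at 1×10^4 per well. Treated next day with compounds at 0.1–100 µM (or 0.1–25 µmol/L), triplicates, <1% DMSO, for 24 h at 37 °C, 5% CO2. MTS reagent added for 2 h, absorbance read at 490 nm. IC50 taken against untreated (100%) and 10% DMSO (0%) controls.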
# Staphylococcus aureus [22] = test: Antibacterial activity against Staphylococcus aureus CCM 4516/08 after 48 hrs by broth microdilution method; type: functional; conditions: CCM 4516/08, 48 h; procedure, shortened: as §3
# Lichtheimia corymbifera [23] = test: Antifungal activity against Absidia corymbifera 272 after 48 hrs by broth microdilution method; type: functional; conditions: Lichtheimia corymbifera, 272, 48 h; procedure, shortened: as §1
# [24] = system: Mycobacterium tuberculosis; test: Antimycobacterial activity against Mycobacterium tuberculosis H37Rv My 331/88 after 21 days; type: functional; conditions: H37Rv My 331/88, 504 h; procedure, shortened: as §4
# [25] = system: Mycobacterium tuberculosis; test: Antimycobacterial activity against Mycobacterium tuberculosis H37Rv My 331/88 after 14 days; type: functional; conditions: H37Rv My 331/88, 336 h; procedure, shortened: as §4
# Klebsiella pneumoniae [26] = test: Antibacterial activity against ESBL-positive Klebsiella pneumoniae J 14368/08 at 500 micromol/L after 24 to 48 hrs by broth microdilution method; type: functional, organism-based; procedure, shortened: as §3
# Mycobacterium kansasii [27] = test: Antimycobacterial activity against Mycobacterium kansasii My 235/80 after 7 days; type: functional; conditions: My 235/80, 168 h; procedure, shortened: as §4
# Staphylococcus aureus [28] = test: Antibacterial activity against Staphylococcus aureus CCM 4516/08 after 24 hrs by broth microdilution method; type: functional; conditions: CCM 4516/08, 24 h; procedure, shortened: as §3
# Candida tropicalis = test: Antifungal activity against Candida tropicalis 156 at 500 micromol/L after 24 to 48 hrs by broth microdilution method; type: functional, organism-based; procedure, shortened: as §1
# Mycobacterium kansasii [29] = test: Antimycobacterial activity against Mycobacterium kansasii My 235/80 after 14 days; type: functional; conditions: My 235/80, 336 h; procedure, shortened: as §4
# Trichosporon asahii [30] = test: Antifungal activity against Trichosporon asahii 1188 after 24 hrs by broth microdilution method; type: functional; conditions: Trichosporon asahii, 1188, 24 h; procedure, shortened: as §1
smiles,measurement,setting,value
CCOP(=O)(OCC)Oc1ccc(Br)cc1C(=O)Nc1cccc(Br)c1,Activity,Nakaseomyces glabratus,inactive
same,MIC50,[1],> 500 µM
same,MIC95,[2],31.2 µM
same,MIC,Mycobacterium kansasii [3],4 µM
same,Activity,Enterococcus sp.,inactive
same,MIC50,Aspergillus fumigatus [4],> 500 µM
same,MIC50,Lichtheimia corymbifera [5],> 500 µM
same,Activity,Escherichia coli,inactive
same,MIC50,Aspergillus fumigatus [6],> 500 µM
same,MIC,Mycobacterium avium [7],16 µM
same,MIC80,Pichia kudriavzevii [8],> 500 µM
same,MIC,Mycobacterium avium [9],16 µM
same,MIC,Mycobacterium kansasii [10],8 µM
same,MIC80,Candida albicans [11],> 500 µM
same,MIC,Mycobacterium kansasii [12],8 µM
same,MIC80,Candida albicans [13],> 500 µM
same,MIC95,Staphylococcus aureus [14],31.2 µM
same,MIC95,Staphylococcus aureus [15],250 µM
same,MIC,Mycobacterium kansasii [16],8 µM
same,Activity,Klebsiella pneumoniae [17],inactive
same,MIC50,[18],> 500 µM
same,MIC80,Trichosporon asahii [19],> 500 µM
same,MIC95,[20],250 µM
same,Activity,Pseudomonas aeruginosa,inactive
same,MIC80,Pichia kudriavzevii [21],> 500 µM
same,IC50,HepG2,4.41 µM
same,MIC95,Staphylococcus aureus [22],250 µM
same,MIC50,Lichtheimia corymbifera [23],> 500 µM
same,MIC,[24],2 µM
same,MIC,[25],2 µM
same,Activity,Klebsiella pneumoniae [26],inactive
same,MIC,Mycobacterium kansasii [27],4 µM
same,MIC95,Staphylococcus aureus [28],31.2 µM
same,Activity,Candida tropicalis,inactive
same,MIC,Mycobacterium kansasii [29],8 µM
same,MIC80,Trichosporon asahii [30],> 500 µM
